Format in all cases: functional, cell-based
A short description of assay [1]: Cytotoxicity against human MDA-MB-435 cells assessed as decrease in cell viability after 72 hrs by cell titer 96 one solution assay. To be noted: MDA-MB-435, 72 h. A digest of the protocol:
(§1)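 Cells grown at 37 °C, 5% CO2 in RPMI 1640 with 10% FBS, penicillin 100 units/mL, streptomycin 100 μg/mL. Log-phase cells trypsinized, washed twice, seeded at 5000/well, left overnight. DMSO-dissolved samples added at 20, 4, 0.8, 0.16, 0.032 μM (final DMSO 0.5%). After 72 h at 37 °C, viable cells read by MTS-type absorbance kit. IC50 in μM relative to DMSO control.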

The nature of assay [2]: Cytotoxicity against human MDA-MB-231 cells assessed as decrease in cell viability after 72 hrs by cell titer 96 one solution assay. To be noted: MDA-MB-231, 72 h. A digest of the protocol:
as §1

A short description of assay [3]: Cytotoxicity against human OVCAR3 cells assessed as decrease in cell viability after 72 hrs by cell titer 96 one solution assay. To be noted: OVCAR-3, 72 h. A digest of the protocol:
as §1

Drawing on ChEMBL document CHEMBL3861966, “Di-nor- and 17-nor-pimaranes from Icacina trichantha” (J Nat Prod, 2016), this text covers IC50 for seven molecules.

With `COc1cc2c(c(O)c1C=O)C[C@H]1OC(=O)[C@]3(C)[C@H]1[C@]21CC[C@]3(O)OC1`, the IC50 in assay [1], in assay [2] and in assay [3] was above 20 µM each time.
Turning to `COc1cc2c(c3occc13)[C@H](O)[C@H]1OC(=O)[C@]3(C)[C@H]1[C@]21CC[C@]3(O)OC1`, the IC50 in assay [1], in assay [2] and in assay [3] was above 20 µM each time.
`COc1cc2c(c3occc13)[C@H]1OC3O[C@@]4(O)CC[C@@]23[C@H]2[C@@H]1OC(=O)[C@]24C`: the IC50 in assay [1], in assay [2] and in assay [3] was above 20 µM each time.
On to `C[C@]12C(=O)O[C@@H]3[C@@H](O)[C@H]4c5occc5C(=O)C[C@H]4[C@]4(CO[C@@]1(O)[C@@H](O)C4)[C@@H]32`, for which the IC50 is 2.91 µM in assay [1], 7.6 µM in assay [2] and 7.53 µM in assay [3].
Taken in the same sequence, the figures for `COc1cc2c(c3occc13)[C@@H](O)[C@@]1(O)OC[C@@]23CCC(=O)[C@@H](C)[C@@H]31` were above 20 µM, above 20 µM and above 20 µM.
For the molecule `C[C@]12C(=O)O[C@@H]3C[C@H]4C5=C(CC[C@H]4[C@]4(CO[C@@]1(O)[C@@H](O)C4)[C@@H]32)C(=O)CO5`, the half-inhibitory concentration (IC50) in assay [1] turned out to be 1.48 µM; in assay [2], 2.85 µM; in assay [3], 3.23 µM.
As to `CC[C@]1(O)C[C@@H]2CN(CCc3c([nH]c4ccccc34)[C@@](C(=O)OC)(c3cc4c(cc3OC)N(C)[C@H]3[C@@](O)(C(=O)OC)[C@H](OC(C)=O)[C@]5(CC)C=CCN6CC[C@]43[C@@H]65)C2)C1` [VINBLASTINE], the IC50 in assay [1] came out at 0.00049 µM.
